Reference: ChEMBL document CHEMBL5500411, “Discovery of Dual MER/AXL Kinase Inhibitors as Bifunctional Small Molecules for Inhibiting Tumor Growth and Enhancing Tumor Immune Microenvironment” (J Med Chem, 2024)
Blank lines part the entries; values can stand above or below the compound they belong to.

Legend:
[1] = biological target: T1, Tyrosine-protein kinase Mer (Homo sapiens) (UniProt Q12866); assay: Inhibition of MER (unknown origin) at 1 uM preincubated for 15 mins followed by substrate and ATP addition and measured after 3 hrs by ADP-Glo kinase assay relative to control; conditions: time 195.0 min
T1 sequence (whole entry): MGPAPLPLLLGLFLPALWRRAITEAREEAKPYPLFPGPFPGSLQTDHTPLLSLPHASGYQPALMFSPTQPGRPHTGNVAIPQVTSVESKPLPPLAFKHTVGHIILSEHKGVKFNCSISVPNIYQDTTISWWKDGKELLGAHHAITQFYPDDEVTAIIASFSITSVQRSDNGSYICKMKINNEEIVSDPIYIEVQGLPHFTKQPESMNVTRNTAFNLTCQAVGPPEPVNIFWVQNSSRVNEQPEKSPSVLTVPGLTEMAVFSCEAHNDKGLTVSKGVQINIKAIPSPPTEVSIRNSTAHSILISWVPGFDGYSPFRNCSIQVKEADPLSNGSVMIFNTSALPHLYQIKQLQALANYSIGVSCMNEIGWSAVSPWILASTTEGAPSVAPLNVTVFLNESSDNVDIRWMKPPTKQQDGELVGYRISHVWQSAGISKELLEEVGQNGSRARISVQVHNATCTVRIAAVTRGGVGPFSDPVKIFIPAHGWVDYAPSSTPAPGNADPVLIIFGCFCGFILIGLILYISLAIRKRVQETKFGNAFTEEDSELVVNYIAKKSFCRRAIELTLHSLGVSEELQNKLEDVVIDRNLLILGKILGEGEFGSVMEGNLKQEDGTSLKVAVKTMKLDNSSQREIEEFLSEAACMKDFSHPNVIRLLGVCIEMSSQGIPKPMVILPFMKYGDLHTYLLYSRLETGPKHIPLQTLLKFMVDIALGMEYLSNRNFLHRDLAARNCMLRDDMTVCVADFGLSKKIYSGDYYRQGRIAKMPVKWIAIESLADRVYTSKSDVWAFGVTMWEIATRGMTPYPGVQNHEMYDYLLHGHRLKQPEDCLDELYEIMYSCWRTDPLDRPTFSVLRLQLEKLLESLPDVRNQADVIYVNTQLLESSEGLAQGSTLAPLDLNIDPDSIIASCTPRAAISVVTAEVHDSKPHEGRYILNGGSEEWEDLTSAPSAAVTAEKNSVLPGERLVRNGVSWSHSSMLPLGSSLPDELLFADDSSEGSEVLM

[2] = biological target: Tyrosine-protein kinase receptor UFO (Homo sapiens) (UniProt P30530); assay: Inhibition of AXL (unknown origin) at 1 uM preincubated for 15 mins followed by substrate and ATP addition and measured after 3 hrs by ADP-Glo kinase assay relative to control; conditions: time 195.0 min
[3] = biological target: Epidermal growth factor receptor (Homo sapiens) (UniProt P00533); assay: Inhibition of wildtype EGFR (unknown origin) at 1 uM by kinase Glo assay relative to control
How it was run: (§1)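 In-house Kinase-Glo luminescence assay on wild-type and T790M/L858R EGFR. Values are the mean of at least two independent experiments.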

[4] = tested on: Epidermal growth factor receptor (Homo sapiens), P00533 [L858R,T790M]; assay: Inhibition of EGFR T790M/L858R double mutant (unknown origin) at 1 uM by kinase Glo assay relative to control; how it was run: as §1
MDA-MB-231 [5] = assay: Antitumor activity against MER/AXL overexpressing human MDA-MB-231 cells xenografted in immunodeficient NOD/SCID mouse model assessed as tumor growth inhibition at 25 mg/kg, po administered twice a day with five days on and two days off for 4 weeks relative to control; format: functional; conditions: MDA-MB-231, 672 h, read-out: TGI
How it was run: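 Female NOD/SCID mice (6–7 weeks old) were given 5 million Mycoplasma-free MDA-MB-231 cells in 1:1 matrigel/medium, implanted subcutaneously. After randomization at about 150 mm³ average tumor volume, mice got oral drug or vehicle, BID, FOTO, for 4 weeks, n = 8 per group. Caliper volumes (L×W×W/2) were measured weekly. %TGI = [1 − ΔT/ΔC]×100, with Δ taken from day 0.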

MDA-MB-231 [6] = assay: Antitumor activity against MER/AXL overexpressing human MDA-MB-231 cells xenografted in immunodeficient NOD/SCID mouse model assessed as tumor growth inhibition at 25 mg/kg, po administered twice a day with five days on and two days off for 4 weeks in presence of (1r,4r)-4-(2-(butylamino)-5-(4-((4-methylpiperazin-1-yl)methyl)phenyl)-7H-pyrrolo[2,3-d]pyrimidin-7-yl)cyclohexan-1-ol relative to …; format: functional; conditions: MDA-MB-231, 672 h, read-out: TGI
[7] = Volume of distribution at steady state in male ICR mouse at 2 mg/kg, iv measured after 24 hrs by LC-MS/MS analysis; format: ADME, organism-based; conditions: in vivo
How it was run: (§2)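 Male ICR mice (25–35 g) given one iv or oral dose of 2, 3 or 10 mg/kg. Vehicles were PEG400/DMA (80/20) for both routes, or DMSO/CrEL/D5W (5/5/90) iv and 1% CMC + 0.5% Tween80 oral. Plasma was taken by cardiac puncture at 0–24 h, three mice per time point. Parent drug was measured by LC-MS/MS and analysed noncompartmentally. DNAUC = AUC(0–inf)/dose.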

[8] = Toxicity in immunocompetent female C57BL/6 mouse implanted with mouse MC-38 cells assessed as body weight loss at 50 mg/kg, po administered twice a day with five days on and two days off for 3 weeks; format: organism-based; conditions: in vivo, 504 h
How it was run: (§3)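 Syngeneic models in female C57BL/6 mice aged 6–7 weeks: MC38 (10⁵ cells) or Hepa1–6 (10⁶ cells) injected subcutaneously into the left flank. Oral dosing on a five-on/two-off schedule: MC38 at 50 mg/kg QD or BID for 3 weeks, Hepa1–6 at 30 mg/kg QD. Body weight was recorded weekly. n = 8–9 per group.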

[9] = Toxicity in immunocompetent female C57BL/6 mouse implanted with mouse MC-38 cells assessed as body weight loss at 50 mg/kg, po administered once a day with five days on and two days off for 3 weeks; format: organism-based; conditions: in vivo, 504 h; how it was run: as §3
[10] = Toxicity in BALB/c mouse implanted with mouse 4T1 cells assessed as body weight loss at 50 mg/kg, po administered once a day with five days on and two days off; format: organism-based; conditions: in vivo
How it was run: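 Female Balb/c mice aged 6–7 weeks implanted with 4T1 cells (1 million in matrigel/medium) in the fourth left mammary fat pad. Treatment started near 50–60 mm³: 50 mg/kg oral QD on a five-on/two-off schedule. Body weight was measured weekly. n = 8–9 per group.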

[11] = Toxicity in immunodeficient NOD/SCID mouse xenografted with MER/AXL overexpressing human MDA-MB-231 cells assessed as body weight loss at 50 mg/kg, po administered once a day with five days on and two days off; format: organism-based; conditions: in vivo
[12] = Toxicity in immunocompetent female C57BL/6 mouse implanted with mouse MC-38 cells assessed as body weight loss at 50 mg/kg, po administered once a day with five days on and two days off; format: organism-based; conditions: in vivo; how it was run: as §3
[13] = Toxicity in immunocompetent female C57BL/6 mouse implanted with mouse Hepa1-6 cells assessed as body weight loss at 30 mg/kg, po administered once a day with five days on and two days off; format: organism-based; conditions: in vivo; how it was run: as §3
[14] = Toxicity in ICR mouse at 10 to 100 mg/kg administered for 14 days; format: organism-based; conditions: in vivo, 336 h, dose 10-100 mg/kg, time 14 day
[15] = Toxicity in ICR mouse assessed as decrease in creatinine level at 30 to 100 mg/kg administered for 14 days; format: organism-based; conditions: in vivo, 336 h, dose 30-100 mg/kg, time 14 day
[16] = Toxicity in ICR mouse assessed as decrease in creatinine level at 100 mg/kg administered for 14 days; format: organism-based; conditions: in vivo, 336 h, time 14 day
[17] = Dose normalized AUC (0 to infinity) in male ICR mouse at 2 mg/kg, iv measured after 24 hrs by LC-MS/MS analysis; format: ADME, organism-based; conditions: in vivo; how it was run: as §2
[18] = Dose normalized AUC (0 to infinity) in male ICR mouse at 10 mg/kg, po measured after 24 hrs by LC-MS/MS analysis; format: ADME, organism-based; conditions: in vivo; how it was run: as §2
[19] = Dose normalized AUC (0 to infinity) in male ICR mouse at 3 mg/kg, iv measured after 24 hrs by LC-MS/MS analysis; format: ADME, organism-based; conditions: in vivo; how it was run: as §2
[20] = Dose normalized AUC (0 to infinity) in male ICR mouse at 3 mg/kg, po measured after 24 hrs by LC-MS/MS analysis; format: ADME, organism-based; conditions: in vivo; how it was run: as §2
[21] = Toxicity in immunocompetent female C57BL/6 mouse implanted with mouse MC-38 cells assessed as body weight loss at 25 to 50 mg/kg, po administered twice a day with five days on and two days off for 3 weeks; format: organism-based; conditions: in vivo, 504 h, dose 25-50 mg/kg
How it was run: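 Female C57BL/6 mice aged 6–7 weeks bearing subcutaneous MC38 (10⁵ cells) tumors, treated from 50–60 mm³. Dosing was 25 or 50 mg/kg oral BID on a five-on/two-off schedule for 3 weeks. Body weight was recorded weekly. n = 8 per group.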

MDA-MB-231 [22] = assay: Antitumor activity against MER/AXL overexpressing human MDA-MB-231 cells xenografted in immunodeficient NOD/SCID mouse model assessed as tumor growth inhibition at 25 mg/kg, po administered twice a day with five days on and two days off for 4 weeks in presence of bemcentinib relative to control; format: functional; conditions: MDA-MB-231, 672 h, read-out: TGI
How it was run: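 MDA-MB-231 cells (5 million, 1:1 matrigel/medium) implanted in 6–7-week-old female NOD/SCID mice. Dosing began at about 150 mm³ mean tumor volume: 25 mg/kg oral BID on a five-on/two-off schedule for 4 weeks, given alone or in combination.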

[23] = biological target: T2, Tyrosine-protein kinase Mer (Homo sapiens, UniProt Q12866); assay: Inhibition of MER (unknown origin) by KINOMEScan assay
T2 sequence (Q12866 whole entry): T1 sequence (whole entry)

Chain of Epidermal growth factor receptor (Homo sapiens) (P00533 whole entry): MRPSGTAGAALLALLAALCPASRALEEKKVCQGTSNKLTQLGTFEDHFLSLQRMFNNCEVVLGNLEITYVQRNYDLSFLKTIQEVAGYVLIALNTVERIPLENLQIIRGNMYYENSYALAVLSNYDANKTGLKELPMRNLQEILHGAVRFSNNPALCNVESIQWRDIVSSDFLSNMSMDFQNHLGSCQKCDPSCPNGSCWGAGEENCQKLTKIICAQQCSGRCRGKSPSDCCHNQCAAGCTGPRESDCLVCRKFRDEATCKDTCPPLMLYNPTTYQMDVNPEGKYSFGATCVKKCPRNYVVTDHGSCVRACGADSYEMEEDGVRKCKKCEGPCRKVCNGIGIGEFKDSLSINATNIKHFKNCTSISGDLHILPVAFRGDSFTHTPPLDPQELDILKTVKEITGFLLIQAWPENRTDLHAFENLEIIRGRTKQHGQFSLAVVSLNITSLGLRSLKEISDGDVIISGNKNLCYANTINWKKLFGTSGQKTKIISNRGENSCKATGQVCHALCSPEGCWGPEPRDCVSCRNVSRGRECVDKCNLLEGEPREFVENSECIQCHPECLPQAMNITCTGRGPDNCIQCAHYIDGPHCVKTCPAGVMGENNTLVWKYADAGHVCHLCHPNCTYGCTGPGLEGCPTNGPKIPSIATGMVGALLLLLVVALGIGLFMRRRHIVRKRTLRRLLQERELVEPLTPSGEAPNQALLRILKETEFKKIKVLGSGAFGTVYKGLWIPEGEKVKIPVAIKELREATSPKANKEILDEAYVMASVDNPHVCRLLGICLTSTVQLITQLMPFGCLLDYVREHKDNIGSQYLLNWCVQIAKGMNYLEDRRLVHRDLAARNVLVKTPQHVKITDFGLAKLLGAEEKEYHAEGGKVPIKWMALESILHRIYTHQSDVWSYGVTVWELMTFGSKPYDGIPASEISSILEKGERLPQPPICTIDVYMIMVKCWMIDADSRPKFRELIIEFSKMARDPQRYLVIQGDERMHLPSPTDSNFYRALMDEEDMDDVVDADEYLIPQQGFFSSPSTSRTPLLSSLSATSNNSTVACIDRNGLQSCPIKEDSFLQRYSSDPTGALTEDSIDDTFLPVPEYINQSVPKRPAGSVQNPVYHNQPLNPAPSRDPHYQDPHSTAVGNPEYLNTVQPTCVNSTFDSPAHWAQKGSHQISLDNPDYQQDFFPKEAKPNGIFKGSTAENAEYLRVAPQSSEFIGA
Chain of Epidermal growth factor receptor (Homo sapiens), P00533 [L858R,T790M] (P00533 whole entry T790M/L858R, looked up): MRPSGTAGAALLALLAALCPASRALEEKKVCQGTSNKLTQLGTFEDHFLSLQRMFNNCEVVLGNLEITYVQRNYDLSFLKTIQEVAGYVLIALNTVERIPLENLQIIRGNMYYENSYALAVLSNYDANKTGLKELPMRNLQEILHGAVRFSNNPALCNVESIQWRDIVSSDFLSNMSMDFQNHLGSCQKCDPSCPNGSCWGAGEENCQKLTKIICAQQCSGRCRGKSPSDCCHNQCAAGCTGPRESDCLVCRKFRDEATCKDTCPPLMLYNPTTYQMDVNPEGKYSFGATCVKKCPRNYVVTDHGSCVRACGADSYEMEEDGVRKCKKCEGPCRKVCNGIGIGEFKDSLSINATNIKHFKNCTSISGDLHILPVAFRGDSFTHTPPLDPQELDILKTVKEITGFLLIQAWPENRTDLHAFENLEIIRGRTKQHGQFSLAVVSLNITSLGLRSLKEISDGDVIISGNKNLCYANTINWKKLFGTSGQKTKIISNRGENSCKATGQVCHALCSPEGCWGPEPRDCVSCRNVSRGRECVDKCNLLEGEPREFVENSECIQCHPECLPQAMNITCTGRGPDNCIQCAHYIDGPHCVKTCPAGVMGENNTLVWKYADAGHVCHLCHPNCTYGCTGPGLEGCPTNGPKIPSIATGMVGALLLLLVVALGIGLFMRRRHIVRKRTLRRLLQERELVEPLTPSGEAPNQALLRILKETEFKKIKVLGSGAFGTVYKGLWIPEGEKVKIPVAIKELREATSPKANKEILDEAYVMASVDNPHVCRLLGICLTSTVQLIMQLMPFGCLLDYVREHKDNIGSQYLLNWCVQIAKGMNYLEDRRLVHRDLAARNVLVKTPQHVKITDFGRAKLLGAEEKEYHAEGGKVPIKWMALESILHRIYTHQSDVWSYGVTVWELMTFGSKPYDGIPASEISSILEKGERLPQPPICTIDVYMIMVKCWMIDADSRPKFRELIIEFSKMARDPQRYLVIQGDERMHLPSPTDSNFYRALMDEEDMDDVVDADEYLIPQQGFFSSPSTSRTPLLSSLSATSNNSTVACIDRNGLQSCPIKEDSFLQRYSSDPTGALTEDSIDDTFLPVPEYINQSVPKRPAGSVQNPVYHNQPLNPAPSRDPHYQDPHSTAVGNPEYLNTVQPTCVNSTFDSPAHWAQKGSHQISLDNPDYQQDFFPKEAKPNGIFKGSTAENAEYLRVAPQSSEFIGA
Chain of Tyrosine-protein kinase receptor UFO (Homo sapiens) (P30530 whole entry): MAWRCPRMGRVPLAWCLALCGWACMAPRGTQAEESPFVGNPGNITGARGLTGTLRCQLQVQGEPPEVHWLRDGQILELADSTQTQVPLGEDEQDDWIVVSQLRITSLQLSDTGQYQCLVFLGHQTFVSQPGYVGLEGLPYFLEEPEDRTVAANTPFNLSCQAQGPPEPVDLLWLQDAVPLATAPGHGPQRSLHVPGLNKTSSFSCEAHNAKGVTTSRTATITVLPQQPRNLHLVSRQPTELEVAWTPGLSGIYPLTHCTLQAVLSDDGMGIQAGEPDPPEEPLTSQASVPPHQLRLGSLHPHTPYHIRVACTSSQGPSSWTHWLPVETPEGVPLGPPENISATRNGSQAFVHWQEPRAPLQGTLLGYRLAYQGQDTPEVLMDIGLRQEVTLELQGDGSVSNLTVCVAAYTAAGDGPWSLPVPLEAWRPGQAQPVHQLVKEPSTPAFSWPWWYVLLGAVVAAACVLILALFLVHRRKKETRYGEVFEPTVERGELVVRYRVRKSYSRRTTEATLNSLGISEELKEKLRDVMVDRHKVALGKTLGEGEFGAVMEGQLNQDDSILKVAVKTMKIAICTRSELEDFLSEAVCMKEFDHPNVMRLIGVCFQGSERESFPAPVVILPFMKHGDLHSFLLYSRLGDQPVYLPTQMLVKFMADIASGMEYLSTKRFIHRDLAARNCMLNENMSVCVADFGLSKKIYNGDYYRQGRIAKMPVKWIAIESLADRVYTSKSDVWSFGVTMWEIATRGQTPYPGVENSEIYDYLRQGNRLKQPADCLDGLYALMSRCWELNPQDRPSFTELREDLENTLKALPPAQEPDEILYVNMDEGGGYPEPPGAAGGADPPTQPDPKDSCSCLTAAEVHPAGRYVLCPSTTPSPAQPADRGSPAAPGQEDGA

inhibition [1]: 41%
inhibition [2]: 98%
inhibition [3]: 3%
inhibition [4]: 2%
Structure (SMILES): O=C(Nc1ccc(F)cc1)C1(C(=O)Nc2ccc(Oc3ncnc4oc(-c5ccccc5)c(-c5ccccc5)c34)cc2)CC1

Structure (SMILES): Nc1nc(Nc2ccc3c(c2)CC[C@@H](N2CCCC2)CC3)nn1-c1cc2c(nn1)-c1ccccc1CCC2 [BEMCENTINIB]
inhibition in vivo at 25 mg/kg (MDA-MB-231 [5]): 7.7%
inhibition in vivo at 25 mg/kg (MDA-MB-231 [6]): 52.4%

Vdss [7]: 52 L/kg
Structure (SMILES): CN(C)Cc1cccc(-c2c(-c3cnn(C)c3)oc3ncnc(Oc4ccc(NC(=O)c5cccn(-c6ccc(F)cc6)c5=O)cc4)c23)c1
Activity [8]: Non-Toxic
Activity [9]: Non-Toxic
Activity [10]: Non-Toxic
Activity [11]: Non-Toxic
Activity [12]: Non-Toxic
Activity [13]: Non-Toxic
Activity [14]: Non-Toxic
Activity [15]: Toxic

inhibition [1]: 19%
inhibition [2]: 92%
inhibition [3]: 1%
inhibition [4]: -4%
Structure (SMILES): Nc1cccc(-c2c(-c3ccccc3)oc3ncnc(Nc4ccc(NC(=O)C5(C(=O)Nc6ccc(F)cc6)CC5)cc4)c23)c1

Structure (SMILES): COc1cc2nccc(Oc3ccc(NC(=O)c4cc5c(n(-c6ccccc6)c4=O)CCCC5=O)nc3)c2cc1OC [TAMNORZATINIB]
Activity [10]: Non-Toxic
Activity [11]: Non-Toxic
Activity [12]: Non-Toxic
Activity [13]: Non-Toxic
Activity [16]: Toxic

AUC/dose [17]: 3330.5 ng.hr/ml per mg/kg
AUC/dose [18]: 15.3 ng.hr/ml per mg/kg
Structure (SMILES): CNc1cccc(-c2c(-c3cnn(C)c3)oc3ncnc(Oc4ccc(NC(=O)c5cccn(-c6ccc(F)cc6)c5=O)cc4)c23)c1

AUC/dose [17]: 454.5 ng.hr/ml per mg/kg
AUC/dose [18]: 2.6 ng.hr/ml per mg/kg
Structure (SMILES): Cn1cc(-c2oc3ncnc(Oc4ccc(NC(=O)c5cccn(-c6ccc(F)cc6)c5=O)cc4)c3c2-c2cccc(N3CCNCC3)c2)cn1

AUC/dose [17]: 221 ng.hr/ml per mg/kg
AUC/dose [18]: 32.8 ng.hr/ml per mg/kg
Structure (SMILES): CN1CCN(c2cccc(-c3c(-c4cnn(C)c4)oc4ncnc(Oc5ccc(NC(=O)c6cccn(-c7ccc(F)cc7)c6=O)cc5)c34)c2)CC1

AUC/dose [17]: 483 ng.hr/ml per mg/kg
Structure (SMILES): Cn1cc(-c2oc3ncnc(Oc4ccc(NC(=O)c5cccn(-c6ccc(F)cc6)c5=O)cc4)c3c2-c2cccc(CN)c2)cn1

inhibition [1]: 9%
inhibition [2]: 95%
inhibition [3]: 1%
inhibition [4]: -6%
Structure (SMILES): Nc1cccc(-c2c(-c3ccccc3)oc3ncnc(Oc4ccc(NC(=S)NC(=O)Cc5ccccc5)cc4)c23)c1

AUC/dose [19]: 3985.3 ng·h/mL
AUC/dose [20]: 764 ng·h/mL
Structure (SMILES): Cn1cc(-c2oc3ncnc(Oc4ccc(NC(=O)c5cccn(-c6ccc(F)cc6)c5=O)cc4)c3c2-c2cccc(N)c2)cn1
Activity [21]: Non-Toxic
Activity [8]: Non-Toxic
Activity [9]: Non-Toxic

Structure (SMILES): CCCCNc1ncc2c(-c3ccc(CN4CCN(C)CC4)cc3)cn([C@H]3CC[C@H](O)CC3)c2n1
inhibition in vivo at 25 mg/kg (MDA-MB-231 [5]): 15.9%
inhibition in vivo at 25 mg/kg (MDA-MB-231 [22]): 52.4%

inhibition [1]: 71%
inhibition [2]: 100%
inhibition [3]: 0%
inhibition [4]: -9%
Structure (SMILES): Nc1cccc(-c2c(-c3ccccc3)oc3ncnc(Oc4ccc(NC(=O)C5(C(=O)Nc6ccc(F)cc6)CC5)cc4)c23)c1

inhibition [1]: 4%
inhibition [2]: 53%
inhibition [3]: 4%
inhibition [4]: 1%
Structure (SMILES): O=C(Nc1ccc(F)cc1)C1(C(=O)Nc2ccc(Oc3ncnc4oc(-c5ccccc5)cc34)cc2)CC1

IC50 [23]: 0.8 nM
Structure (SMILES): Cc1ccc(C(=O)Nc2ccc(Oc3cc4cnn(C)c4cc3-c3cn[nH]c3)c(F)c2)c(=O)n1-c1ccc(F)cc1 [MERESTINIB]
